Data published in ChEMBL document CHEMBL4422684, “Identification of novel lysine demethylase 5-selective inhibitors by inhibitor-based fragment merging strategy” (Bioorg Med Chem, 2019).

Legend:
[1] = biological target: T1, Lysine-specific demethylase 4A (Homo sapiens) (UniProt O75164); experiment: Inhibition of human N-terminal His-tagged KDM4A (1 to 350 residues) expressed in Escherichia coli at 50 uM using H3(21-44)-K36(Me3)-GK(Biotin)/2-OG as substrate measured after 1 hr by Alphalisa assay relative to control
T1 sequence (whole entry): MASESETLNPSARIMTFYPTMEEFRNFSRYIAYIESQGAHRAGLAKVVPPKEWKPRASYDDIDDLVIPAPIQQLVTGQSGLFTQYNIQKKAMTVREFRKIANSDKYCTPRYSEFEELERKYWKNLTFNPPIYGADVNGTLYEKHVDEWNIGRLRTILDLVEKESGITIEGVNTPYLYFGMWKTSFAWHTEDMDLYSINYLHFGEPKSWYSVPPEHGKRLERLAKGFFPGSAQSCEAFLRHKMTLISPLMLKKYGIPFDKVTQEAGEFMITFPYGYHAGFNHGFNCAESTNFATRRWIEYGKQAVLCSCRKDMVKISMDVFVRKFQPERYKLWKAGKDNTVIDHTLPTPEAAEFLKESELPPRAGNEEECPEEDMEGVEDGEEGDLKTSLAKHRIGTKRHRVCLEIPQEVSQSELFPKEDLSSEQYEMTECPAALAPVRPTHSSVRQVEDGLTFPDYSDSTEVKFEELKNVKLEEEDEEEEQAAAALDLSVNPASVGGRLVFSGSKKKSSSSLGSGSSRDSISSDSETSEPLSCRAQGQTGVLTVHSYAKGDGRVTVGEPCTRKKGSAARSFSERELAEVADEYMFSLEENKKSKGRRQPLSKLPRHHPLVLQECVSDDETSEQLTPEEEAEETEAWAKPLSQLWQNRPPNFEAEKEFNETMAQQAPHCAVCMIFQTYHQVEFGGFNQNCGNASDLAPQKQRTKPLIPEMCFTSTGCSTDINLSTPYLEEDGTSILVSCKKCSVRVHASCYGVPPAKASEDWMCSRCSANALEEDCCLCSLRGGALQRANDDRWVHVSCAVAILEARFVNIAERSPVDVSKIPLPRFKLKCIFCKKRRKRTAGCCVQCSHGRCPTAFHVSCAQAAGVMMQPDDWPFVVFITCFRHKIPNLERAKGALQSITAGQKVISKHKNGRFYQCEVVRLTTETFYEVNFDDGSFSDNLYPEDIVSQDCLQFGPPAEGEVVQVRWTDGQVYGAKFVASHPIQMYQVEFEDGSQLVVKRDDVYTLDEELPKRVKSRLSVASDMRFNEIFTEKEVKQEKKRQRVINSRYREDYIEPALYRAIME
Summary of the method: (§1)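 AlphaLISA demethylase assay in 50 mM HEPES pH 7.5, 0.1% BSA, 0.01% Tween 20 with DMSO. Enzyme and inhibitor combined, then peptide plus 2-OG (50 µM), Fe(II) (5 µM) and ascorbate (100 µM) in the added mix; 1 h at room temperature with shaking.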

[2] = biological target: T1, Lysine-specific demethylase 4A (Homo sapiens); experiment: Inhibition of human N-terminal His-tagged KDM4A (1 to 350 residues) expressed in Escherichia coli at 25 uM using H3(21-44)-K36(Me3)-GK(Biotin)/2-OG as substrate measured after 1 hr by Alphalisa assay relative to control; summary of the method: as §1
[3] = biological target: Lysine-specific demethylase 5A (Homo sapiens, UniProt P29375); experiment: Inhibition of KDM5A in human A549 cells assessed as increase in H3K4me3 levels after 48 hrs by Western blot analysis; type: cell-based
Summary of the method: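 A549 cells (5 × 10^5 per 2 mL well, RPMI1640 with 10% heat-inactivated FBS) exposed 48 h to compounds at 1, 5 or 25 µM. SDS lysates normalised by BCA, separated on 5-20% SDS-PAGE, blotted to PVDF, blocked in 5% milk/TBS-T, probed for H3K4me3, H3K9me3, H3K27me3 and total H3, detected by HRP chemiluminescence.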

[4] = biological target: T2, Lysine-specific demethylase 3A (Homo sapiens) (UniProt Q9Y4C1); experiment: Inhibition of human N-terminal FLAG-tagged KDM3A (2 to 1321 residues) expressed in baculovirus infected Sf9 insect cells at 50 uM using H3(1-21)K9(Me1)-GGK(Biotin)/2-OG as substrate measured after 1 hr by Alphalisa assay relative to control; summary of the method: as §1
T2 sequence (whole entry): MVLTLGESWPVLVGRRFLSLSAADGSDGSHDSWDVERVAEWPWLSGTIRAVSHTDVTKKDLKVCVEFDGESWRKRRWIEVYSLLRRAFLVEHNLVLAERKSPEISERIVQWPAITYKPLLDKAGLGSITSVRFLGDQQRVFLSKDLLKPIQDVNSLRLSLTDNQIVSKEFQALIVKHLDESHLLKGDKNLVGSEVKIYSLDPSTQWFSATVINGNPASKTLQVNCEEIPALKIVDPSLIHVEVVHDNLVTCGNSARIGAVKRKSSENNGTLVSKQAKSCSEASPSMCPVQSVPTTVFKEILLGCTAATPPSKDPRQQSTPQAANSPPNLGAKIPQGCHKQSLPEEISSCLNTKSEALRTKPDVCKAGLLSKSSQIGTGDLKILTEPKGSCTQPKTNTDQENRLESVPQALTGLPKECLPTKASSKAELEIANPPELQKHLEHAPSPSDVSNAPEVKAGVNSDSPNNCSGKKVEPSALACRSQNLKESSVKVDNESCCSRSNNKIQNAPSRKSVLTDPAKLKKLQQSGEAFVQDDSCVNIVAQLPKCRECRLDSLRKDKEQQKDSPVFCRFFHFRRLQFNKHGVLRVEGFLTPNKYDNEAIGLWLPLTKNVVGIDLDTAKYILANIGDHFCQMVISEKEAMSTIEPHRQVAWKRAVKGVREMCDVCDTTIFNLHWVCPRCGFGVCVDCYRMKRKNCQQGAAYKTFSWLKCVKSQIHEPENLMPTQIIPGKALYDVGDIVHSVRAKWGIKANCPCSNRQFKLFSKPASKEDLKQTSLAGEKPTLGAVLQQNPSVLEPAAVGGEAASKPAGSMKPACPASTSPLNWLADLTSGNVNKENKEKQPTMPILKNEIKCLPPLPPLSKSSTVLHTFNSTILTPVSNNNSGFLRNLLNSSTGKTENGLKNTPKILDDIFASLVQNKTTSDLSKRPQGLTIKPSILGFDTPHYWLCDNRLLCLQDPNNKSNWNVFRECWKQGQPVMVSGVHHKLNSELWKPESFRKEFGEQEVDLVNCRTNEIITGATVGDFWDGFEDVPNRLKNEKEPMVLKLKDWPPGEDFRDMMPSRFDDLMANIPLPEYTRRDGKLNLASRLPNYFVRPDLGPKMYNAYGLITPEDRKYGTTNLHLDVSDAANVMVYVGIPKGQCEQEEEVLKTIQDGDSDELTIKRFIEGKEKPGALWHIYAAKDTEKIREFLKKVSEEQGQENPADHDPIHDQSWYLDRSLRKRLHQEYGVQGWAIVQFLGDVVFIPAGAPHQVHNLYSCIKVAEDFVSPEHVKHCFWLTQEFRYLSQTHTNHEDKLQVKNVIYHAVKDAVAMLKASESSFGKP

Sequence of Lysine-specific demethylase 5A (P29375 whole entry): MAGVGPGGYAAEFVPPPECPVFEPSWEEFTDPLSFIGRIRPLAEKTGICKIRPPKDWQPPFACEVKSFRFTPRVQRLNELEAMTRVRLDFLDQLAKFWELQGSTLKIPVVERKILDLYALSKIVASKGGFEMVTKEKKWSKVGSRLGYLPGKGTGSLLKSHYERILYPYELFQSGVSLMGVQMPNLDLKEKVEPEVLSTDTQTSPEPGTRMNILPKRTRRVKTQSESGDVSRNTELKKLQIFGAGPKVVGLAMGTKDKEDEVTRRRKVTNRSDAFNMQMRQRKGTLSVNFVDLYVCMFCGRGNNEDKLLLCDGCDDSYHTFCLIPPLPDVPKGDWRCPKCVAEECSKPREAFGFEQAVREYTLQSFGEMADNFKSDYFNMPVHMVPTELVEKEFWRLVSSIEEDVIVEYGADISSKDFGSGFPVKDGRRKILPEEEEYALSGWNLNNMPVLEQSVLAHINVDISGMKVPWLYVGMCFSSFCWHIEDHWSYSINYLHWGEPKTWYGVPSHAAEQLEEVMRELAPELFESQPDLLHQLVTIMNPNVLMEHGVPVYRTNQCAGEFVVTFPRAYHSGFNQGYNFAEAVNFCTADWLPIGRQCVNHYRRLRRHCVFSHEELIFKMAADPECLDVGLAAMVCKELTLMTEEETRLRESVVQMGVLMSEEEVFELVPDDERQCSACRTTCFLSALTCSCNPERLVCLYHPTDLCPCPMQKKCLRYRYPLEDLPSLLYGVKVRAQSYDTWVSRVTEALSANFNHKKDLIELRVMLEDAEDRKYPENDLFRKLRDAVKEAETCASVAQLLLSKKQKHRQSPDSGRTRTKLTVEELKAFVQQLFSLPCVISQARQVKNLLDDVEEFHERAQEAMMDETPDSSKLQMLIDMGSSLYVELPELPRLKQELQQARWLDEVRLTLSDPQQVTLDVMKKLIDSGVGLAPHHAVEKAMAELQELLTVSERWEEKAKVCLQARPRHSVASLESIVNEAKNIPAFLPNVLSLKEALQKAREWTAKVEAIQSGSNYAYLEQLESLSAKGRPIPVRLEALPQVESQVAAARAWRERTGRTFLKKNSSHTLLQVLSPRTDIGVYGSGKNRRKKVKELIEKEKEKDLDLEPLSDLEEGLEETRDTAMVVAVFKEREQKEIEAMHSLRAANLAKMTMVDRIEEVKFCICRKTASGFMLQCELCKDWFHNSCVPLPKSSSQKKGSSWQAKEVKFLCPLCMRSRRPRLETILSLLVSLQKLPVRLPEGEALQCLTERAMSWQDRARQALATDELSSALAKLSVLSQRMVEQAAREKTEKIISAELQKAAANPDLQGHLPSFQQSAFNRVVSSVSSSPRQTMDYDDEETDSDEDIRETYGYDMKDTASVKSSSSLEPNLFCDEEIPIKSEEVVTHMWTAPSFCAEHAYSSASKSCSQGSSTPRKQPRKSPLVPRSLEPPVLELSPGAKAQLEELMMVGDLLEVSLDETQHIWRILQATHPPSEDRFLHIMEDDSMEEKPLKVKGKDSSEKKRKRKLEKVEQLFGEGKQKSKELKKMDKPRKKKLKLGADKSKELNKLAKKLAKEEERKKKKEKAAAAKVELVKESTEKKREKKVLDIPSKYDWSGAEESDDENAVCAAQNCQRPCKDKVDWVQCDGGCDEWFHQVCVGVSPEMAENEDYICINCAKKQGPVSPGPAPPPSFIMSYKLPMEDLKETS

| inhibition [1] [%] | inhibition [2] [%] | inhibition [3] | inhibition [4] [%] | Structure (SMILES) |
| --- | --- | --- | --- | --- |
| 71 | 32.4 | Dose-dependent effect | – | CCCCCCN(C)CCc1ccc(-c2[nH]c3c(C#N)cnn3c(=O)c2C(C)C)cc1 |
| 25.4 | – | – | 30.1 | CCCCCN(C)CCCCC(=O)N(O)CCC(=O)O |
| 61.1 | 35.9 | Dose-dependent effect | 31.9 | CC(C)c1c(-c2ccccc2)[nH]c2c(C#N)cnn2c1=O |
| 32.5 | – | Dose-dependent effect | 61.5 | CCCCCCN(C)Cc1ccc(-c2[nH]c3c(C#N)cnn3c(=O)c2C(C)C)cc1 |
